CHOP inh: inhibitors of CHOP promoter induction, primary screen, cell-based, unfolded protein response, luciferase reporter; CHO-K1 CHOP-promoter luciferase, tunicamycin-induced, 15-18 h; inhibition, % at 10 µM; 220,000 tested, 3.8% active; AID 2732, 2010;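 active = compounds that reduced the stress-induced luciferase reporter signal by more than about 70% of percent inhibition, limit read from the data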;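 note: 0% = tunicamycin plus vehicle and 100% = wells without tunicamycin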
UPR XBP1 act: activators of adaptive XBP1 UPR arm, primary screen, cell-based, CHO-XBP1 luciferase reporter, luminescence, uHTS; IRE1-XBP1 UPR activation; percent of tunicamycin response, DMSO as zero; activation, % at 20 µM; 330,000 tested, 0.33% active; AID 463104, 2010;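 active = versus positive control, 20 µM dose yields 30% or more activation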;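 note: 100% = tunicamycin at 10 µg/mL and 0% = DMSO only wells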
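assay system = CHO-XBP1 luciferase reporter cells | amount = 1000 cells/well | buffer or medium = F12 plus 10% FBS | compound dosing = single point, 20 µM final compound, 1% DMSO | incubation = 16-18 h cell attachment at 37 °C, then 6 h compound exposure | detection = Steady-Glo luminescence read | controls = tunicamycin 10 µg/mL and vehicle-only wells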
T cruzi repl: inhibitors of intracellular T. cruzi growth, primary screen, luminescence, NIH3T3 host cells. T. cruzi beta-gal in NIH3T3, 90 h. inhibition, % (concentration not given with the values). 300,000 tested, 1.4% active. AID 1885, 2009;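 active = mean inhibition across valid replicates above about 55%, limit read from the data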;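 note: signal also drops with host cell toxicity which is not excluded here; 0% = plate median of DMSO wells and 100% = zero luminescence signal; higher percent means less beta-gal luminescence so fewer parasites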
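assay system = mouse NIH/3T3 fibroblasts infected with β-gal-expressing T. cruzi Tulahuen C4 | input = 5,000 NIH/3T3 host cells per well | buffer or medium = DMEM plus 2% FBS | timing = 3 h host attachment, then at least 90 h co-culture | measured by = GalScreen luminescence, 60 min | evaluation = luminescence reflecting intracellular parasite burden, expressed as percent inhibition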
Dynein cargo inh: inhibitors of GR-EGFP nuclear translocation, primary screen, dynein cargo transport inhibitor project, imaging, high-content, 3617.4 mouse cells; z-score, hits read low; 220,000 tested, 0.47% active; test concentration mostly 20 µM; stimulated with dexamethasone, 1 µM; active compounds read low; AID 1381, 2008;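 active = plate z-score of nuclear minus cytoplasmic receptor signal below a set negative limit, without overly bright fluorescence or cell loss, cut at about -3.5 in these data, passing the limit was not always enough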;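 note: z-score of nuclear minus cytoplasmic ring GR-EGFP intensity difference per well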
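Schedule: 48 h induction, then 1 h compound, then 30 min agonist, 37 °C. Buffer or medium: tetracycline-free induction medium containing charcoal-stripped FBS. Reagent: 1.0 µM final dexamethasone stimulus. Evaluation: nuclear versus cytoplasmic GR-EGFP signal, averaged per well. Signal: high-content fluorescence imaging after fixation.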
UPR CHOP act: activators of apoptotic CHOP UPR arm, primary screen, cell-based, CHO-CHOP luciferase reporter, luminescence, uHTS; UPR activation; percent of tunicamycin response over DMSO baseline; activation, % at 10 µM; 330,000 tested, 0.34% active;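 active = at 10 µM dose, activation of 40% or more, normalized to positive control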;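 note: 100% = tunicamycin at 10 µg/mL and 0% = DMSO alone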
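System: CHO-CHOP luciferase reporter cell line | Buffer or medium: F12 medium containing 10% fetal bovine serum | Doses: One dose, 10 µM in 0.5% DMSO | Times: 6 h compound exposure at 37 °C after overnight seeding | Signal: Luciferase luminescence | Read-out: % activation vs tunicamycin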
L major viab: Leishmania major promastigote growth inhibition, primary screen. Leishmania major promastigotes, resazurin fluorescence viability. inhibition, % at 10 µM. 200,000 tested, 9% active; in the data active = inhibition above about 50%;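 note: promastigotes grown with compound for 44 hours at 28 °C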
Numbers without * were called inactive; ? = inconclusive; · = not tested or not shown; ! = not active in a repeat. Shown is part of a subset that was picked to be rich in hits.

SMILES | CHOP inh | UPR XBP1 act | T cruzi repl | Dynein cargo inh | UPR CHOP act | L major viab
N#Cc1c2c(c(NCCCN3CCOCC3)n3c1nc1ccccc13)CCC2 | 15 | 2 | 20 | 0.11 | 0 | 63*
Cc1cc(C)cc(N/C(N)=N/c2nc(C)cc(C)n2)c1 | 17 | 1 | -29 | -1.1 | 2 | 85*
Cn1c(=O)n(C)c2cc(NC(=O)c3ccc(F)cc3)ccc21 | · | 0 | -7 | · | 0 | ·
O=S1(=O)CCOCCCN1Cc1ccccc1Br | · | 0 | -17 | · | 1 | ·
CC(C)(C)NC(=O)NC(=O)COC(=O)c1ccc(OC(F)(F)F)cc1 | 81* | -1 | -10 | -0.15 | 3 | -7
O=C(NCC(c1cccnc1)N1CCN(c2ccc(F)cc2)CC1)c1ccc2c(c1)OCO2 (configuration not stated) | 15 | -1 | ? | -0.9 | -1 | 95*
CN(CC(=O)Nc1ccc(OC(F)(F)F)cc1)C(=O)/C=C/c1cc2c(cc1[N+](=O)[O-])OCO2 | · | -3 | · | · | 1 | ·
CCCCN(CCCC)S(=O)(=O)c1ccc(NC(=O)Cc2cccs2)cc1 | 82* | -3 | 19 | -0.12 | -4 | 30
Cc1ccc(SCc2[nH]nc3c2C(c2ccc(C)o2)C(C#N)=C(N)O3)cc1 (configuration not stated) | -6 | -1 | -8 | 0.45 | 0 | 86*
Cc1ccc2[nH]c(=O)cc(C(=O)OCC(=O)c3ccc(F)cc3)c2c1 | 77* | 1 | -8 | 0.43 | 0 | 0
Brc1ccc(-c2cn3c(n2)CCc2ccc4cccnc4c2-3)cc1 | · | 0 | 5 | 1.5 | -2 | 100*
CCOC(=O)c1cnc2c(-c3ccc(F)cc3)cnn2c1C(F)(F)F | -15 | · | · | -0.63 | · | 97*
Cc1ccc2c(c1)N(C(=O)c1ccco1)C(C)(C)c1ssc(=S)c1-2 | 31 | 0 | 30 | 0.65 | 1 | 98*
O=C(Cc1ccc(F)cc1)N1CCN=C1SCc1ccc([N+](=O)[O-])cc1 | 28 | -3 | 6 | 0.12 | -3 | 33
CC(=O)Nc1cc2c(cc1NC(=O)Cn1nnc(-c3ccc(C)o3)n1)OCCO2 | 21 | -3 | -8 | 0.093 | 2 | 0
O=C(c1ccc(NC(=O)C(c2ccccc2)c2ccccc2)cc1)c1ccc(C(=O)O)c(C(=O)O)c1 | · | -1 | 2 | · | 0 | ·
O=C(NC(C(=O)N/N=C/c1ccccn1)c1n[nH]c(=O)c2ccccc12)c1ccccc1 (configuration not stated) | -4 | 1 | -12 | 0.19 | -1 | ·
CCc1nn(CC(=O)NCCCc2ccccc2)c(=O)c2cc3cc(F)ccc3n12 | · | -4 | -1 | · | -2 | ·
COc1cc(C(=O)O/N=C2/C=CC(=O)C(C)=C2C)cc(OC)c1OC | 40 | · | · | -2.1 | · | 100*
COc1ccc(NC(=O)CSCC(=O)Nc2cc(Cl)ccc2N2CCCC2)cc1 | · | -1 | -4 | · | 1 | ·
NC(=O)c1ccc(NC(=O)COC(=O)CNC(=O)c2sc3ccccc3c2Cl)cc1 | · | -1 | · | · | 0 | ·
O=C1CC(N2CCN(Cc3ccc4c(c3)OCO4)CC2)C(=O)N1c1cccc2ccccc12 (configuration not stated) | -15 | -1 | -15 | -0.14 | 0 | 62*
CN1CCc2c(n(CC(O)CN3CCN(CCO)CC3)c3ccccc23)C1=O (configuration not stated) | 40 | 0 | 0 | -0.47 | -3 | -8
O=C(Nc1ccccc1)N1CC=C(c2ccccc2)CC1 | 35 | 3 | 36 | 0.14 | 4 | 81*
Cc1ccc(-c2noc(CN(C(=O)c3cccc(Br)c3)C(C)C)n2)cc1 | 71* | -4 | 5 | 1.6 | 0 | 1
SMILES | CHOP inh | UPR XBP1 act | T cruzi repl | Dynein cargo inh | UPR CHOP act | L major viab
COc1ccc(CC(=O)Nc2nc3ccc(F)cc3s2)cc1S(=O)(=O)N1CCOCC1 | 25 | -3 | -7 | 0.65 | 0 | 90*
Cc1nc2c(-c3ccccc3)c(C)nn2c(C)c1CCC(=O)NC(C)CCc1ccco1 (configuration not stated) | 61 | 7 | 52 | -1.4 | -1 | 100*
Cc1ccc(C(=O)c2oc3ccccc3c2NC(=O)c2cc(-c3ccccc3O)n[nH]2)cc1 | 61 | 19 | 24 | 0.9 | 3 | 44
Cc1ccc(S(=O)(=O)N2CC(O)C2)cc1 | · | -3 | -17 | · | 0 | ·
O=C(N/N=C/c1cccc2ccccc12)c1cccnc1 | · | -3 | -9 | · | 1 | ·
Cc1cc(C)nc(NC(=O)/C=C/c2ccccc2Cl)n1 | 15 | 3 | 11 | -0.38 | 5 | 0
COc1ccc(N(CC(=O)Nc2ccccc2C(=O)NCCc2ccccc2)S(C)(=O)=O)cc1OC | 2 | 1 | · | 0.19 | 1 | 90*
COc1ccccc1NC(=O)c1ccccc1NC(=O)c1cccs1 | · | -2 | 9 | · | 1 | ·
S=C(Nc1cccc2ccccc12)NC1CCCCC1 | 10 | 5 | 0 | -0.67 | 7 | 99*
O=c1c2cc(-c3ccccc3)sc2ncn1-n1cccc1 | -14 | 1 | -10 | 1.3 | 6 | -3
CC(C)C(C(=O)NCc1ccco1)N(C(=O)CNS(=O)(=O)c1ccc(Cl)cc1)C1CCCC1 (configuration not stated) | 11 | -2 | 13 | 0.59 | 2 | 89*
C=CCc1cc(C=O)cc(OCC)c1OCc1ccc(Cl)cc1 | 71* | -5 | 22 | -0.79 | -2 | 86*
CCN(CC)S(=O)(=O)c1ccc(NC(=O)CSc2nnc(-c3ccc(F)cc3)o2)cc1 | 94* | -1 | 24 | -0.31 | 0 | 6
CC(C)[C@H](N)C(=O)N1CCC(C(=O)N[C@@H](Cc2ccccc2)C(=O)NCc2ccc(F)cc2)CC1 | · | -4 | -17 | · | 1 | ·
CC(=O)Nc1ccc(NC(=O)c2cc(=O)c3cc(C)cc(C)c3o2)cc1 | · | 6 | -2 | · | 6 | ·
CCCC1Cc2c(sc(NC(=S)NC(=O)c3ccccc3)c2C#N)CO1 (configuration not stated) | 86* | 6 | 9 | 0.48 | 2 | 8
COc1ccc(C(=O)O)cc1S(=O)(=O)NC(C)C | -10 | -1 | -7 | 0.56 | -1 | ·
O=C(CSCc1ccc(Cl)cc1)Nc1ccc(S(=O)(=O)N2CCOCC2)cc1 | 47 | -1 | -7 | 0.25 | -2 | 88*
COCCn1ccc2c(OCC(=O)NCc3ccc(C)cc3)cccc2c1=O | · | 0 | -6 | · | 2 | ·
COc1ccc(C(c2nnnn2C2CCCC2)N2CCN(C3CCCC3)CC2)cc1OC (configuration not stated) | 9 | -1 | 11 | 1.1 | 1 | 83*
COc1ccccc1-c1nnc(NC(=O)Cc2ccccc2)o1 | · | 2 | -11 | · | 1 | ·
COc1ccc2cnn(CCOc3ccccc3)c(=O)c2c1OC | 42 | -3 | 5 | -0.5 | 4 | 87*

Screening data deposited in PubChem BioAssay by several laboratories.
